Key:
[1] = test system: MCF7; experiment: Antiproliferative activity against human MCF7 cells after 48 hrs by SRB assay; format: functional, cell-based
Outline: (§1)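 Cells grown in RPMI with 10% fetal calf serum at 37 °C, 5% CO2, replated 24 h before use, >90% trypan blue viability. DMSO stocks (1 mg/ml) diluted in medium; 48 h exposure at 37 °C, triplicate wells, concentrations up to 250 µM. Fixed with cold TCA, SRB stained, dye solubilized in 10 mM Tris pH 10.5, A570. Percent inhibition calculated versus untreated cells after subtracting cell-free blanks.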

[2] = Cytotoxicity against human MCF12A cells after 48 hrs by SRB assay; format: cell-based, MCF-12A; outline: as §1
[3] = test system: CCRF-CEM; experiment: Antiproliferative activity against human CEM cells after 48 hrs by SRB assay; format: functional, cell-based; outline: as §1
[4] = test system: MCF7; experiment: Antiproliferative activity against human MCF7 cells at 250 uM after 48 hrs by SRB assay; format: functional, cell-based; settings: for inhibition at 250 µM: Homo sapiens, MCF7, 48 h; outline: as §1
[5] = Cytotoxicity against human MCF12A cells at 250 uM after 48 hrs by SRB assay; format: cell-based, MCF-12A; settings: read-out: INH; outline: as §1
[6] = test system: CCRF-CEM; experiment: Antiproliferative activity against human CEM cells at 250 uM after 48 hrs by SRB assay; format: functional; outline: as §1
[7] = test system: CCRF-CEM; experiment: Cytotoxicity against human CEM cells assessed as late apoptotic/necrotic cells at 120 uM after 24 hrs by Annexin-V-FITC and porpidium iodide staining based flow cytometry; format: functional
Outline: (§2)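 CEM cells at 10⁶/ml incubated 24 h at 37 °C with 120 µM agent from fresh DMSO stocks. Cells then washed in ice-cold PBS and taken into binding buffer (10 mM HEPES, 140 mM NaCl, 2.5 mM CaCl2). Annexin V-FITC and PI were added for 15 min in the dark at ambient temperature. Flow cytometry read 520/620 nm, gated on forward scatter to remove debris, counting 10,000 cells. Three experiments.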

[8] = test system: CCRF-CEM; experiment: Cytotoxicity against human CEM cells assessed as early apoptotic cells at 120 uM after 24 hrs by Annexin-V-FITC and porpidium iodide staining based flow cytometry; format: functional; outline: as §2
[9] = test system: CCRF-CEM; experiment: Cytotoxicity against human CEM cells assessed as viable cells at 120 uM after 24 hrs by Annexin-V-FITC and porpidium iodide staining based flow cytometry; format: functional; settings: read-out: Activity; outline: as §2
[10] = Homo sapiens, MCF7, 48 h, read-out: IC50
[11] = Homo sapiens, MCF-12A, 48 h, read-out: IC50
[12] = Homo sapiens, CCRF-CEM, 48 h, read-out: IC50

Row | IC50 ([1]; mcf7) | IC50 ([3]; ccrf-cem) | IC50 [1, 10] [µM] | IC50 [3, 12] [µM] | Compound | IC50 ([2]; mcf-12a) | inhibition at 250 µM [4] [%] | cytotoxicity at 48 h, 250 µM [5] [%] | inhibition at 250 µM [6] [%] | Inhibition ([4]; mcf7) [%] | IC50 [2, 11] [µM] | Activity [7] [%] | Activity [8] [%] | viability at 120 µM [9] [%]
1 | Not Active | Not Active | – | – | O=C1C[C@@H](O)[C@@H]2O[C@H](c3ccccc3)[C@@H](O)[C@@H]2O1 | Not Active | – | < 50 | < 50 | < 50 | – | – | – | –
2 | – | – | 124 | 19 | O=C1C=C[C@@H]2O[C@H](c3ccccc3)[C@@H](O)[C@@H]2O1 [ALTHOLACTONE] | – | – | – | – | – | 120 | 19 | 33 | 19
3 | – | – | 100 | 24 | O=C1C=C[C@H]2O[C@@H](c3ccccc3)[C@H](O)[C@H]2O1 [ENT-ALTHOLACTONE] | – | – | – | – | – | 110 | 40 | 10 | 19

The next lines start with the molecule.

Row | Compound | IC50 ([1]; mcf7) | IC50 ([3]; ccrf-cem) | IC50 [1, 10] [µM] | IC50 [3, 12] [µM] | IC50 ([2]; mcf-12a) | inhibition at 250 µM [4] [%] | cytotoxicity at 48 h, 250 µM [5] [%] | inhibition at 250 µM [6] [%] | Inhibition ([4]; mcf7) [%] | IC50 [2, 11] [µM] | Activity [7] [%] | Activity [8] [%] | viability at 120 µM [9] [%]
4 | COC(=O)C[C@H](O)[C@@H]1O[C@@H](c2ccccc2)[C@@H](O)[C@@H]1O | Not Active | Not Active | – | – | Not Active | < 50 | < 50 | < 50 | – | – | – | – | –
5 | COC(=O)C[C@H](O)[C@H]1O[C@@H](c2ccccc2)[C@H](O)[C@H]1O | Not Active | Not Active | – | – | Not Active | < 50 | < 50 | < 50 | – | – | – | – | –
6 | COC(=O)C[C@H](O)[C@@H]1O[C@@H](c2ccccc2)[C@H](O)[C@@H]1O | Not Active | Not Active | – | – | Not Active | < 50 | < 50 | < 50 | – | – | – | – | –
7 | COC(=O)C[C@@H](O)[C@@H]1O[C@H](c2ccccc2)[C@@H](O)[C@@H]1O (mixture of isomers) | Not Active | Not Active | – | – | Not Active | < 50 | < 50 | < 50 | – | – | – | – | –

Source: ChEMBL document CHEMBL1159063, “Apoptotic activities in closely related styryllactone stereoisomers toward human tumor cell lines: Investigation of synergism of styryllactone-induced apoptosis with TRAIL” (Bioorg Med Chem, 2010)
